Experimental data: ChEMBL document CHEMBL5705891, “Small-molecule kinase inhibitors provide insight into Mps1 cell cycle function” (Nat Chem Biol, 2010)
pKd: −log10 of the molar value. Each block holds one molecule with its values, some of them ahead of it. Activity calls are given as the source filed them. No cut-off for these calls is given here.

Assays:
UTRM10 = assay: Induction of aneuploidy in UTRM10 cells (unknown origin) expressing LAP-tagged Mps1 M602Q mutant co-transfected with H2B-EYFP at 10 uM by time-lapse microscopy; assay type: functional, cell-based
In short: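 UTRM10 LAP-Mps1 cells transfected with H2B-EYFP were treated and imaged by time-lapse in a heated chamber (37°C, 5% CO2).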

[1] = biological target: Protein-tyrosine kinase 2-beta (Homo sapiens, UniProt Q14289); assay: Binding affinity to PYK2 (unknown origin) assessed as dissociation constant by Ambit kinase binding assay
[2] = Inhibition of Mps1 in Potoroo PTK2 cells expressing EyFP-tagged human Mad2 assessed as reduction in time spent in mitosis at 10 uM incubated for 1 hr by fluorescence based imaging analysis relative to control; design: species or system Pt K2; conditions: Potorous tridactylus
In short: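 Randomly cycling PtK2 cells stably expressing hsMad2-EYFP were pretreated 1 h with 10 μM inhibitor, DMSO or no treatment. Time-lapse imaging at 37°C, 5% CO₂ scored mitotic duration from NEB to NER. Average time was reported (N=26–29); 95% CI; Student's t test.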

[3] = test system: Receptor-type tyrosine-protein kinase FLT3 (Homo sapiens), P36888 [D835Y]; assay: Inhibition of FLT3 D835Y mutant (unknown origin) assessed as residual enzyme activity at 10 uM by Ambit kinase binding assay relative to control
HeLa S3 [4] = assay: Reversal of nocodazole-induced mitotic arrest in human HeLa S3 cells expressing histone H2B-GFP assessed as DNA decondensation at 10 uM measured for 20 to 60 mins by immunofluorescence analysis; assay type: functional, cell-based; conditions: time 20-60 min
In short: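 HeLa S3 H2B-GFP cells were held in nocodazole (200 ng·ml⁻¹) with or without inhibitor. Mitotic exit was scored as DNA decondensation and nuclear envelope reassembly, imaged every 5 min (60X objective); 150 cells counted per population.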

U2OS [5] = assay: Reversal of nocodazole-induced mitotic arrest in human U2OS cells assessed as Ser10 phosphorylated Histone H3-positive 4c population at 5 uM incubated for 16 hrs by flow cytometry (reference value: 94 %); assay type: functional
HCT-116 [6] = assay: Antiproliferative activity against human HCT-116 cells with p53+/+ at 10 uM measured after 96 hrs in presence of Z-VAD-FMK by Syto60 staining based assay; assay type: functional, cell-based
[7] = Inhibition of Mps1 in nocodazole-treated Potoroo PTK2 cells expressing EyFP-tagged human Mad2 assessed as decrease in Mad2 recruitment to kinetochore at 10 uM incubated for 1 hr by fluorescence based imaging analysis relative to nocodazole; design: species or system Pt K2; conditions: Potorous tridactylus
In short: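 PtK2 (male Potorous tridactylus kidney) cells stably expressing human Mad2-EYFP, cultured in Advanced MEM with 2% FBS. Cells were pretreated 1 h with 10 μM inhibitor or DMSO, then given DMSO or nocodazole (200 ng·ml⁻¹). Time-lapse imaging ran at 37°C from NEBD. Kinetochore Mad2-EYFP density was background-corrected and normalized. N=20–29 cells; 95% CI; Student's t test.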

U2OS [8] = assay: Reversal of s-trityl cysteine-induced mitotic arrest in human U2OS cells assessed as accumulation of 4N phosphorylated Histone H3-negative cells incubated for 16 hrs by flow cytometry; assay type: functional, cell-based; conditions: dose 5-10 µM
Activated CDC42 kinase 1 = Activated CDC42 kinase 1 (Homo sapiens, UniProt Q07912); assay: Binding affinity to TNK2 (unknown origin) assessed as dissociation constant by Ambit kinase binding assay
U2OS [9] = assay: Induction of aneuploidy in UTRM10 cells (unknown origin) expressing LAP-tagged Mps1 M602Q mutant at 5 uM treated for 48 hrs by FACS analysis; assay type: functional, cell-based
In short: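 UTRM10 cells expressing RNAi-resistant LAP-Mps1 WT or M602Q were treated with compound or DMSO for 48 h, then DNA content was analysed by FACS.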

HeLa S3 [10] = assay: Effect on thymidine-treated human HeLa S3 cell populations after two cell doubling at 10 uM incubated for 4 hrs followed by thymidine release by immunofluorescence imaging analysis; assay type: functional, cell-based
[11] = biological target: Serine/threonine-protein kinase Chk2 (Homo sapiens) (UniProt O96017); assay: Inhibition of CHEK2 (unknown origin) assessed as residual enzyme activity at 10 uM by Ambit kinase binding assay relative to control
U2OS [12] = assay: Reversal of nocodazole-induced mitotic arrest in human U2OS cells assessed as accumulation of 4N phosphorylated Histone H3-negative cells incubated for 16 hrs by flow cytometry; assay type: functional, cell-based; conditions: dose 5-10 µM
HCT-116 [13] = assay: Induction of aneuploidy in human HCT-116 cells at 10 uM incubated for 4 days by FACS analysis; assay type: functional, cell-based; conditions: time 4.0 day
In short: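 HCT116 cells were treated with 10 μM compound or DMSO vehicle for the indicated times up to 96 h, then DNA content was profiled by flow cytometry.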

[14] = biological target: Dual specificity protein kinase CLK1 (Homo sapiens, UniProt P49759); assay: Inhibition of CLK1 (unknown origin) assessed as residual enzyme activity at 10 uM by Ambit kinase binding assay relative to control
HCT-116 [15] = assay: Induction of apoptosis in human HCT-116 cells assessed as increase in cleaved PARP level at 5 to 10 uM measured for 24 to 48 hrs in presence of Z-VAD-FMK by immunoblot analysis; assay type: functional, cell-based; conditions: dose 5-10 µM, time 24-48 hrs
[16] = biological target: SRSF protein kinase 1 (Homo sapiens) (UniProt Q96SB4); assay: Inhibition of SRPK1 (unknown origin) assessed as residual enzyme activity at 10 uM by Ambit kinase binding assay relative to control
[17] = biological target: Serine/threonine-protein kinase pim-1 (Homo sapiens) (UniProt P11309); assay: Inhibition of PIM1 (unknown origin) assessed as residual enzyme activity at 10 uM by Ambit kinase binding assay relative to control
[18] = biological target: Ribosomal protein S6 kinase alpha-1 (Homo sapiens) (UniProt Q15418); assay: Inhibition of RPS6KA1 kinase domain 2 (unknown origin) assessed as residual enzyme activity at 10 uM by Ambit kinase binding assay relative to control
[19] = biological target: Calcium/calmodulin-dependent protein kinase kinase 1 (Homo sapiens) (UniProt Q8N5S9); assay: Inhibition of CAMKK1 (unknown origin) assessed as residual enzyme activity at 10 uM by Ambit kinase binding assay relative to control
[20] = biological target: Serine/threonine-protein kinase tousled-like 2 (Homo sapiens) (UniProt Q86UE8); assay: Inhibition of TLK2 (unknown origin) assessed as residual enzyme activity at 10 uM by Ambit kinase binding assay relative to control
[21] = biological target: Serine/threonine-protein kinase 38-like (Homo sapiens) (UniProt Q9Y2H1); assay: Inhibition of NDR2 (unknown origin) assessed as residual enzyme activity at 10 uM by Ambit kinase binding assay relative to control
[22] = biological target: Death-associated protein kinase 3 (Homo sapiens) (UniProt O43293); assay: Inhibition of DAPK3 (unknown origin) assessed as residual enzyme activity at 10 uM by Ambit kinase binding assay relative to control
[23] = biological target: Death-associated protein kinase 2 (Homo sapiens) (UniProt Q9UIK4); assay: Inhibition of DAPK2 (unknown origin) assessed as residual enzyme activity at 10 uM by Ambit kinase binding assay relative to control
Death-associated protein kinase 2 (Homo sapiens), sequence (Q9UIK4 whole entry, looked up): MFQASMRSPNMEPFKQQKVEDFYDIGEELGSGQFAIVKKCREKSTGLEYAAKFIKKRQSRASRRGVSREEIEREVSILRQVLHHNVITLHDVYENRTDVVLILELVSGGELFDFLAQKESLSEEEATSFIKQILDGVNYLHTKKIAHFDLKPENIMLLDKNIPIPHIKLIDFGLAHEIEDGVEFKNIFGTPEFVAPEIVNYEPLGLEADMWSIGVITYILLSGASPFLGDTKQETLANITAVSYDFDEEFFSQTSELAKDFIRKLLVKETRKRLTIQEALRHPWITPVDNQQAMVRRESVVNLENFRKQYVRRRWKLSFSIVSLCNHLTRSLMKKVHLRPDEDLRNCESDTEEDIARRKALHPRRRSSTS

Serine/threonine-protein kinase 38-like (Homo sapiens), sequence (Q9Y2H1 2-464 limits assumed): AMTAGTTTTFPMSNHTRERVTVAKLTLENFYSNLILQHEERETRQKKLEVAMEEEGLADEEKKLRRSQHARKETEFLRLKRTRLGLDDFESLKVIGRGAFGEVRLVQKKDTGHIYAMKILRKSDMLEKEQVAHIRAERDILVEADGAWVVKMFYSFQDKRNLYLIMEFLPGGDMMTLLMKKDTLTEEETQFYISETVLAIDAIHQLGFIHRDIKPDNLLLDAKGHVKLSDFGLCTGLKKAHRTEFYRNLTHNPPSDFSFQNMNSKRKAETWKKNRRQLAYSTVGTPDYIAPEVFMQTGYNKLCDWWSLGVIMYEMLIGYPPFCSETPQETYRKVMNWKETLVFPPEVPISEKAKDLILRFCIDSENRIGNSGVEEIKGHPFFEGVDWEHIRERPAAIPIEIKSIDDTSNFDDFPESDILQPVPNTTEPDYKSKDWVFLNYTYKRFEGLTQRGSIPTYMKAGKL
Serine/threonine-protein kinase Chk2 (Homo sapiens), sequence (O96017 whole entry): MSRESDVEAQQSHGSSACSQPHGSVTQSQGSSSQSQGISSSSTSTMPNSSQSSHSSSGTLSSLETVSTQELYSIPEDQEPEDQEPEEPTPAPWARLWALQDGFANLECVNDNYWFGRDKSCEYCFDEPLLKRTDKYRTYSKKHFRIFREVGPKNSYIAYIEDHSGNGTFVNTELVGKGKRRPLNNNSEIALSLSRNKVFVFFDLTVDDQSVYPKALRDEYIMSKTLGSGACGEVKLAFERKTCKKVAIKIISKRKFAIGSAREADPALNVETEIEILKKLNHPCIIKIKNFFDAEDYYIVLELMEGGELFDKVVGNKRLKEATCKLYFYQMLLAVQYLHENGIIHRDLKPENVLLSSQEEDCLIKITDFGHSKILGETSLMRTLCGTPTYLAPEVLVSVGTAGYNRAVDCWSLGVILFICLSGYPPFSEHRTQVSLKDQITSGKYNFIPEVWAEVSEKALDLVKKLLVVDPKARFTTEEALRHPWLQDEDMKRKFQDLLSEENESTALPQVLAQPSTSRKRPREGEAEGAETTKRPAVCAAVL
Protein-tyrosine kinase 2-beta, sequence (Q14289 whole entry): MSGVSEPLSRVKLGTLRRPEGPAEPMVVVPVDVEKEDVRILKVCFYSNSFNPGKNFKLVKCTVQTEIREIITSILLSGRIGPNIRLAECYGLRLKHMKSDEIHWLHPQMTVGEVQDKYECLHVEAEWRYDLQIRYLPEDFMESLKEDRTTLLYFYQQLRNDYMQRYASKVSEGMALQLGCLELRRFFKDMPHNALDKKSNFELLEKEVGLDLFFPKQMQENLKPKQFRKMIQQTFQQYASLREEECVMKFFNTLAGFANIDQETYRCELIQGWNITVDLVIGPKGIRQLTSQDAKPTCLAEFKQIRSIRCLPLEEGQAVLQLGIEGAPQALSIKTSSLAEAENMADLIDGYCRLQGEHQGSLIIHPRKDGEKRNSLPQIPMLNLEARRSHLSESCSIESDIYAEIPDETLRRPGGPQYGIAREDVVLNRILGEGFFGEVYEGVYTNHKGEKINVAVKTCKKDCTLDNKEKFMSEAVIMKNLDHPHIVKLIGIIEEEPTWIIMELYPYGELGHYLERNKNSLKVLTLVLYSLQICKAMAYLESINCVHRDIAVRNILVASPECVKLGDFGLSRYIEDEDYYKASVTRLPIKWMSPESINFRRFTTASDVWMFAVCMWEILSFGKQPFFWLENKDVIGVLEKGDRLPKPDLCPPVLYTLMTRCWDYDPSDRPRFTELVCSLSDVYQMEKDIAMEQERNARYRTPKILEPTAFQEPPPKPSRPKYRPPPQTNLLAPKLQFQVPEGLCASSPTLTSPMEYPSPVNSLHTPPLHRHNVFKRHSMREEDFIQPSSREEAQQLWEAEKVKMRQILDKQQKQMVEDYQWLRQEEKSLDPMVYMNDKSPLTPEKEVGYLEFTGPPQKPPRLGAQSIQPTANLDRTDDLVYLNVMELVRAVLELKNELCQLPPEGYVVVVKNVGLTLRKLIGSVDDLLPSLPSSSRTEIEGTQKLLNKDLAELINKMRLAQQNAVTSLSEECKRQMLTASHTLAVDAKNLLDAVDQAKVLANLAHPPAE
Calcium/calmodulin-dependent protein kinase kinase 1 (Homo sapiens), sequence (Q8N5S9 whole entry, looked up): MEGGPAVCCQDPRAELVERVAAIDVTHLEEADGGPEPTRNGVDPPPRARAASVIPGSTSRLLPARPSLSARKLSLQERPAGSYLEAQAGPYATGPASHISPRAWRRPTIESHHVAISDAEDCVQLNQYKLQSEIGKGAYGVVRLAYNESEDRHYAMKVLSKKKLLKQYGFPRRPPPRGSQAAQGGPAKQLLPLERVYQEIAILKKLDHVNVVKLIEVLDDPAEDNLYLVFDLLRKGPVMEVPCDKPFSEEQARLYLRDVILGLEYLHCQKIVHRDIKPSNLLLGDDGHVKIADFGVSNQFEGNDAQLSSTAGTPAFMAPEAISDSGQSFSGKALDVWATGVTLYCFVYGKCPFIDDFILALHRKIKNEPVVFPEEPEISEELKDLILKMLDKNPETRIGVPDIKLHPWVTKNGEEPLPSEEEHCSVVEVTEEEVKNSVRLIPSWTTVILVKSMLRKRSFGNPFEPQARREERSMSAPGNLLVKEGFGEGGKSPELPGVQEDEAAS
Ribosomal protein S6 kinase alpha-1 (Homo sapiens), sequence (Q15418 whole entry, the tested form may be a part): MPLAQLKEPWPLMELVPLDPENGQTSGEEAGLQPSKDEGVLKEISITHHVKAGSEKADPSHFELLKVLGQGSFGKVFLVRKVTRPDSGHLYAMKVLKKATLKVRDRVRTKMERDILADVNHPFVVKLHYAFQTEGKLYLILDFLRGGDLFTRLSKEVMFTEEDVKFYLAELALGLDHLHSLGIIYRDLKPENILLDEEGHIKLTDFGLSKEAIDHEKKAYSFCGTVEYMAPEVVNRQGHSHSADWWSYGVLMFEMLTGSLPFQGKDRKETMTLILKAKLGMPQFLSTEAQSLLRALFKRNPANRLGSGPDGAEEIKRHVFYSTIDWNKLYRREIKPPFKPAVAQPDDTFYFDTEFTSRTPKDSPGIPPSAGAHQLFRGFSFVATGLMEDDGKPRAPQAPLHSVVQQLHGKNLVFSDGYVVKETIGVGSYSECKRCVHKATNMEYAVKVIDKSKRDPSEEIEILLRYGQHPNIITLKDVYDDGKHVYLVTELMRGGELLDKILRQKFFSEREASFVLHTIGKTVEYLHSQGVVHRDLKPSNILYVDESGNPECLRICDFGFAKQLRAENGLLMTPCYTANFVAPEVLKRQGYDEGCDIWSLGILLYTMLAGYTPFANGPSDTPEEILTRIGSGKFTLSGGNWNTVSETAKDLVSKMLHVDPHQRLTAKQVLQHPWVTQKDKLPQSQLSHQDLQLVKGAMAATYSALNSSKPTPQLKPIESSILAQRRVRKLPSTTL
SRSF protein kinase 1 (Homo sapiens), sequence (Q96SB4 whole entry): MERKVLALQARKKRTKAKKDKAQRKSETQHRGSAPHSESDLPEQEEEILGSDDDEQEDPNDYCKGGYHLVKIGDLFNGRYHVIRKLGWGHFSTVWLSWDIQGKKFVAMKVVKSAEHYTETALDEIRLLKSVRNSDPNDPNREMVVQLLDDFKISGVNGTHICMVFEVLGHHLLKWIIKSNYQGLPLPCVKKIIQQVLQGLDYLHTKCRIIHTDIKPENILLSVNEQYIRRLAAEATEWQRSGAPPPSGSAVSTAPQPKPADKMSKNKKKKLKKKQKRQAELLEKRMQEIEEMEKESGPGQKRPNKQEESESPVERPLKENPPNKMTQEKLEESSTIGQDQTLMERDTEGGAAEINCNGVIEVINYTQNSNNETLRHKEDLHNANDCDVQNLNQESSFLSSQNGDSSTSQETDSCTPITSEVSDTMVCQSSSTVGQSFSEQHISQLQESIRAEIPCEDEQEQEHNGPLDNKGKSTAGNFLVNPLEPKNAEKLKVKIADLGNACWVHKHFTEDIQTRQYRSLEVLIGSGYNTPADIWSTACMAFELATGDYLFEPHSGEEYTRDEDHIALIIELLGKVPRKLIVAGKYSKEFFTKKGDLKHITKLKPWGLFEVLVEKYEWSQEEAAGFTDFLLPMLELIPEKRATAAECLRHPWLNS
Death-associated protein kinase 3 (Homo sapiens), sequence (O43293 whole entry, looked up): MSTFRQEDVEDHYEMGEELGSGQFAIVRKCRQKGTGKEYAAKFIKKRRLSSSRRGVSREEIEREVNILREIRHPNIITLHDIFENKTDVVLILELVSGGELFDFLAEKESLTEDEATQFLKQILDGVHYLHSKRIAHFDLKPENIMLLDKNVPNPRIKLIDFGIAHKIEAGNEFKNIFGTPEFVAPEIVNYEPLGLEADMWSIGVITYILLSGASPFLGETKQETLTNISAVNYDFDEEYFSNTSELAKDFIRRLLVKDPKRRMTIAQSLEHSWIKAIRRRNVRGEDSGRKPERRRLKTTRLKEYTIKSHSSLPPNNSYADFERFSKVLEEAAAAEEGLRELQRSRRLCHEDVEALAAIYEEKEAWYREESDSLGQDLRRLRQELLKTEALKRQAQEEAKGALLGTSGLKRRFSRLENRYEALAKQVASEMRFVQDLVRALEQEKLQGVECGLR

- pKd [1]: 6.55
- Activity [3]: 24%
- pKd (Activated CDC42 kinase 1): 5.51
- Activity [11]: 7.3%
- Activity [14]: 17%
SMILES: COc1cc(N2CCC(O)CC2)ccc1Nc1cc(Nc2ccccc2S(=O)(=O)C(C)C)c2cc[nH]c2n1
- Activity (UTRM10): inactive
- inhibition at 10 µM [2]: ~40%
- Activity (HeLa S3 [4]): Active
- Activity (U2OS [5]): 8%
- Activity (HCT-116 [6]): Active
- inhibition at 10 µM [7]: 70%
- Activity (U2OS [8]): Dose-Dependent Effect
- Activity (U2OS [9]): Active
- Activity (HeLa S3 [10]): inactive
- Activity (U2OS [12]): Dose-Dependent Effect
- Activity (HCT-116 [13]): Active
- Activity (HCT-116 [15]): inactive

- Activity [16]: 32%
- Activity [17]: 24%
- Activity [18]: 3.8%
- Activity [19]: 10%
- Activity [20]: 30%
- Activity [21]: 28%
SMILES: O=C1c2ccccc2-c2n[nH]c3cccc1c23
- Activity [22]: 3.2%
- Activity [23]: 4.1%
